Experimental data taken from ChEMBL document CHEMBL1132719, “cycloSal-Pronucleotides of 2'-fluoro-ara- and 2'-fluoro-ribo-2',3'- dideoxyadenosine as a strategy to bypass a metabolic blockade” (J Med Chem, 1999).

What was measured:
[1] = system: CCRF-CEM; test: Antiviral activity evaluated as the ability to inhibit the replication of HIV-1 in human T-lymphocytic cells (CEM); type: functional, cell-based
How it was run: (§1)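 CEM cells at 4 × 10^5 cells/mL infected with HIV-1 (HTLV-IIIB) or HIV-2 (ROD) at ~100 CCID50 per mL. Virus stocks came from infected MT-4 supernatants. Infected cells were mixed with serial compound dilutions. Giant cell formation was scored microscopically after 4–5 days. EC50 is the 50% effective concentration.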

[2] = system: CCRF-CEM; test: Antiviral activity evaluated as the ability to inhibit the replication of HIV-2 in human T-lymphocytic cells (CEM); type: functional, cell-based; how it was run: as §1
[3] = system: C3H/3T3; test: (§2) Effect of compound against Moloney murine sarcoma virus (MSV)-induced transformation of C3H/3T3 embryo murine fibroblasts; type: functional, cell-based; conditions: Mus musculus
How it was run: (§3)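 C3H/3T3 cells seeded at 20 000 cells/mL and grown 24 h, then infected with 80 focus-forming units of MSV for 120 min. Medium was replaced with fresh medium containing the test compound. Transformation was examined microscopically after 6 days. EC50 is the concentration giving 50% inhibition of transformation. MCC is the minimum concentration causing microscopically visible morphological alteration of the cultures.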

[4] = system: CCRF-CEM; test: Cytotoxic concentration in Wild Type CEM cells; type: functional; conditions: Homo sapiens
[5] = Partition coefficient (logP); type: physicochemical; conditions: octanol/water
How it was run: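 Compound dissolved in 1-octanol, then an equal volume of water added. Phases were vortexed 10 min and separated by centrifugation. Each phase was analysed by RP-HPLC (UV 260 nm). P was calculated from the peak areas of the aqueous and organic phases.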

[6] = system: C3H/3T3; test: (§4) Minimal cytotoxic concentration required to cause morphological alteration of C3H/3T3 fibroblast culture cells; type: functional; conditions: Mus musculus; how it was run: as §3
[7] = Hydrolysis half life in phosphate buffer.; type: ADME
How it was run: (§5)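 Triester at 0.71 mM final in 25 mM Sørensen phosphate buffer, pH 7.3, 37 °C, with AZT as internal standard. Aliquots were frozen in liquid air, then analysed by RP-HPLC (UV 260 nm). k was taken from the slope of the log degradation curve of the starting triester and t1/2 derived from k. Values are the mean of duplicates, in hours.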

[8] = Selectivity index by CC50 of CEM cells/EC50 of CEM cells against HIV-1; type: functional, CCRF-CEM
[9] = system: C3H/3T3; test: as §2; type: functional, cell-based; conditions: Mus musculus; remark: listed apart in the source
How it was run: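 C3H/3T3 murine embryo fibroblasts seeded at 20 000 cells/mL, incubated 24 h, then infected for 120 min with 80 focus-forming units of Moloney murine sarcoma virus. Medium then replaced with fresh medium containing serial compound concentrations. Cell transformation scored microscopically after 6 days; EC50 taken as the concentration giving 50% inhibition of virus-induced transformation.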

[10] = system: C3H/3T3; test: as §4; type: functional; conditions: Mus musculus; remark: listed apart in the source
[11] = Hydrolysis half life in phosphate buffer; type: ADME; how it was run: as §5

## Cc1cccc2c1OP(=O)(OC[C@@H]1C[C@@H](F)[C@H](n3cnc4c(N)ncnc43)O1)OC2 (stereo not given in full)
[1]
  EC50: 11.7 µM
[2]
  EC50: 12.5 µM
[3]
  EC50: 2.83 µM
[4]
  CC50: 118 µM
[5]
  logP: 0.93
[6]
  MCC: > 50 µM
[7]
  half-life: 1400 min
[8]
  SI: 10

## Nc1ncnc2c1ncn2[C@H]1CC[C@@H](CO)O1
[1]
  EC50: 4.33 µM
[2]
  EC50: 4.55 µM
[4]
  CC50: > 250 µM
[8]
  SI: >57
[9]
  EC50: 39.1 µM
[10]
  MCC: > 50 µM

## Nc1ncnc2c1ncn2C1OC(COP2(=O)OCc3ccccc3O2)C[C@@H]1F (stereo not given in full)
[1]
  EC50: 4.53 µM
[2]
  EC50: 1.85 µM
[3]
  EC50: 1.7 µM
[4]
  CC50: 137 µM
[5]
  logP: 0.95
[6]
  MCC: > 50 µM
[8]
  SI: 74
[11]
  half-life: 534 min

## Cc1cccc2c1OP(=O)(OCC1C[C@H](F)C(n3cnc4c(O)ncnc43)O1)OC2 (stereo not given in full)
[1]
  EC50: 3.57 µM
[2]
  EC50: 3.57 µM
[3]
  EC50: > 50 µM
[4]
  CC50: > 250 µM
[5]
  logP: 0.51
[6]
  MCC: > 50 µM
[7]
  half-life: 1330 min
[8]
  SI: 26

## Nc1ncnc2c1ncn2C1OC(COP2(=O)OCc3ccccc3O2)C[C@H]1F (stereo not given in full)
[1]
  EC50: 19 µM
[2]
  EC50: 13 µM
[3]
  EC50: 4.7 µM
[4]
  CC50: > 250 µM
[5]
  logP: 0.72
[6]
  MCC: > 50 µM
[7]
  half-life: 504 min
[8]
  SI: >19

## COc1ccc2c(c1)COP(=O)(OCC1C[C@@H](F)C(n3cnc4c(N)ncnc43)O1)O2 (stereo not given in full)
[1]
  EC50: 20 µM
[2]
  EC50: 25 µM
[4]
  CC50: > 250 µM
[5]
  logP: 0.71
[7]
  half-life: 738 min
[8]
  SI: >12

## OCC1C[C@@H](F)C(n2cnc3c(O)ncnc32)O1 (stereo not given in full)
[1]
  EC50: > 250 µM
[2]
  EC50: > 250 µM
[3]
  EC50: > 50 µM
[4]
  CC50: > 250 µM
[5]
  logP: -0.96
[6]
  MCC: > 50 µM

## Cc1cccc2c1OP(=O)(OCC1C[C@@H](F)C(n3cnc4c(O)ncnc43)O1)OC2 (stereo not given in full)
[1]
  EC50: 75 µM
[2]
  EC50: 31.7 µM
[3]
  EC50: > 50 µM
[4]
  CC50: > 250 µM
[5]
  logP: 0.24
[6]
  MCC: > 50 µM
[7]
  half-life: 1360 min
[8]
  SI: >8

## OCC1C[C@H](F)C(n2cnc3c(O)ncnc32)O1 (stereo not given in full)
[1]
  EC50: 41.7 µM
[2]
  EC50: 30 µM
[3]
  EC50: > 50 µM
[4]
  CC50: > 250 µM
[5]
  logP: -1.19
[6]
  MCC: > 50 µM
[8]
  SI: >8

## COc1ccc2c(c1)COP(=O)(OCC1C[C@H](F)C(n3cnc4c(N)ncnc43)O1)O2 (stereo not given in full)
[1]
  EC50: 1.5 µM
[2]
  EC50: 5.67 µM
[4]
  CC50: 121 µM
[5]
  logP: 1.04
[7]
  half-life: 780 min

## Cc1cccc2c1OP(=O)(OC[C@@H]1C[C@H](F)C(n3cnc4c(N)ncnc43)O1)OC2 (single isomer, unassigned)
[1]
  EC50: 3.67 µM
[2]
  EC50: 3.3 µM
[4]
  CC50: 146 µM
[5]
  logP: 1.29
[7]
  half-life: 1300 min
[8]
  SI: 44

## Nc1ncnc2c1ncn2[C@@H]1OC(CO)C[C@H]1F (single isomer, unassigned)
[1]
  EC50: > 250 µM
[2]
  EC50: > 250 µM
[4]
  CC50: > 250 µM
[5]
  logP: -0.2
[9]
  EC50: > 50 µM
[10]
  MCC: > 50 µM

## Nc1ncnc2c1ncn2[C@@H]1O[C@H](CO)C[C@@H]1F [LODENOSINE]
[1]
  EC50: 36.7 µM
[2]
  EC50: 40 µM
[4]
  CC50: > 250 µM
[5]
  logP: -0.16
[8]
  SI: >6.8
[9]
  EC50: > 50 µM
[10]
  MCC: > 50 µM

## Cc1cn([C@H]2C=C[C@@H](CO)O2)c(=O)[nH]c1=O [STAVUDINE]
[4]
  CC50: 56 µM
